bIAP inh = intestinal alkaline phosphatase (bovine) inhibition; inhibition, % at 20 µM; 190,000 tested, under 10 active; purified bovine IAP, CDP-star luminescence, 30 min;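 active = over 50% inhibition of intestinal alkaline phosphatase at 20 µM in the single-dose screen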
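Assay system: bovine IAP enzyme; medium: DEA buffer 100 mM, pH 9.8, with MgCl2 1.0 mM, ZnCl2 0.02 mM; doses: 20 µM single dose; incubation: enzyme reaction for 30 min at room temperature; detection: CDP-star luminescence signal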
hIAP act = human IAP activation; purified human IAP, CDP-Star luminescence, 30 min; active compounds read high; 1 = vehicle-only enzyme, 0 = enzyme-free background; activation factor at 10 µM; 330,000 compounds, 0.16% hits; AID 2524;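 active = activation factor of the enzyme at least 2-fold when tested at 20 µM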
Target sequence (P09923 whole entry, looked up): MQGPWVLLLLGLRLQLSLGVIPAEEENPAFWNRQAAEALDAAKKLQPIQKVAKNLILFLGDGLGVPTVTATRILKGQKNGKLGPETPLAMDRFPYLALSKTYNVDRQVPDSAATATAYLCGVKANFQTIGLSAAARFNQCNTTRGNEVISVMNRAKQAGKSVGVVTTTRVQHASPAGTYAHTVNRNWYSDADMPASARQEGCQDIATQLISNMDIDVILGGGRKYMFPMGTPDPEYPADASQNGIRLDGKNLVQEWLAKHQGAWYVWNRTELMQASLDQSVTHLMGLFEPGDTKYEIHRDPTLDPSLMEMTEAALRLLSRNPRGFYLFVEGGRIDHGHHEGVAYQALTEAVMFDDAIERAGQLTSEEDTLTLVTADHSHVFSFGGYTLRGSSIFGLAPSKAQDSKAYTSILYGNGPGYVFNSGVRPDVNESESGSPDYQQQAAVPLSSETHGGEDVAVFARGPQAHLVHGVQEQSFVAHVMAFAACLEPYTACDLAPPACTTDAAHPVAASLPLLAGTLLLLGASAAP
mIAP block = blocks mouse intestinal alkaline phosphatase; purified mouse IAP, CDP-Star luminescence, 30 min; inhibition, % at 10 µM; 330,000 compounds, 0.2% hits; AID 2806;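 active = inhibition of at least 40% at 10 µM in the primary screen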
bIAP activator = increases bovine intestinal alkaline phosphatase activity; purified bovine IAP, CDP-star luminescence, 30 min; active compounds read high; fold of DMSO-control signal, blank-subtracted; activation factor at 20 µM; 200,000 compounds, 0.17% hits; AID 1016;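 active = activation factor of 2 or more at 20 µM, a signal rise over negative controls twice the positive control's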
hIAP block = human IAP inhibition | P09923 | purified IAP, CDP-Star luminescence, 30 min | inhibition, % at 10 µM | 330,000 compounds, 0.12% hits;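 active = inhibition reaching a set limit with compound at 10 µM in the primary screen, cut at about 35% in these data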
mIAP activ = mouse IAP activation. muIAP, CDP-Star luminescence, 30 min; active compounds read high; 1 = vehicle-only enzyme signal, 0 = enzyme-free wells. activation factor at 10 µM. 330,000 compounds, 0.24% hits. AID 2805;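 active = activation factor of at least 2 at 20 µM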
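System: mouse IAP enzyme. Reagent: CDP-Star chemiluminescent phosphatase substrate. Benchmarks: DMSO wells, no-enzyme wells. Times: 30 min enzyme-substrate-compound incubation at room temperature. Detection: luminescence from enzymatic CDP-Star hydrolysis. Doses: test compounds delivered from DMSO solution.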
hIAP act conf = human IAP activation confirmation; shares compounds with hIAP act; purified IAP, CDP-Star luminescence, 30 min; active compounds read low; activation (%Activity, negative = activation), % at 8.3 µM; 880 compounds, 10% hits; AID 434926;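 active = at least twofold enzyme activation in any of six single-dose repeats, which the averaged readout prints as negative percent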
mIAP inh confirm = mouse IAP inhibition confirmation | inhibition, % at 10 µM | purified mouse IAP, CDP-Star luminescence, 30 min | 11,000 compounds, 4.7% hits | shares compounds with mIAP block | AID 434971;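 active = inhibition of at least 40% at 10 µM in either of the two replicates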
Hits are given with their value; 0 = inactive; - = no result shown. An excerpt weighted towards active compounds, which were near 0.77% of everything screened.

SMILES	bIAP inh	hIAP act	mIAP block	bIAP activator	hIAP block	mIAP activ	hIAP act conf	mIAP inh confirm
Cn1cccc1C(=O)OCc1cc(Cl)cc2c1OCOC2	0	0	0	0	0	0	-	24
FC(F)(F)c1cccc(NC(=S)NNC(=S)Nc2ccc(Cl)cc2)c1	-	0	0	-	0	0	-	-
Cc1c(CN2CCC(C(=O)Nc3cccc(-c4cccc(Cl)c4)c3)CC2)cnn1C	-	6.4	0	-	0	5	0	0
Cc1ccc(-n2c(-c3ccc(Cl)cc3)n[nH]c2=S)c(C)c1	-	0	0	-	0	0	-	-
O=C(NN1C(=O)/C(=C/c2ccc(O)cc2)SC1=S)c1ccccc1O	-	0	40	-	36	0	0	56
COc1ccccc1CN1CCC(n2nccc2NC(=O)CCCc2ccccc2)CC1	-	3.3	0	-	0	2	-112	0
O=C1CC(c2ccc(O)c(O)c2)Oc2cc(O)cc(O)c21 (centres undefined)	-	0	56	-	44	0	0	53
CS(=O)(=O)c1ccc2c(c1)sc1nc(=O)c(/C=C3/C=CC(=O)C(O)=C3)c(N)n12	-	0	75	-	58	0	0	85
O=C(N1CCCC1)C12CC3CC(CC(Cl)(C3)C1)C2	-	0	0	-	0	0	-	-
CN(C)Cc1c(C(=O)N/N=C/c2cccs2)nnn1-c1nonc1N	-	0	0	-	0	0	-	-
O=C(/C=C/c1ccc(O)c(O)c1)NC(=O)c1ccccc1O	-	0	48	-	57	0	0	59
O=C(N/N=C/c1ccc(O)cc1O)C(=O)N/N=C/c1ccc(O)cc1O	-	2.3	54	-	0	0	0	67
O=c1oc2ccccc2c2oc3cc(O)c(O)cc3c12	-	0	58	-	70	0	0	67
CCOC(=O)c1cc(-c2ccccc2)n(CC(=O)Nc2ccc(OCC)cc2)c1C	0	0	0	0	0	0	-	-
O=c1[nH]c(/C=C\c2ccc(O)c(O)c2)nc(O)c1[N+](=O)[O-]	-	0	48	-	43	0	0	75
S=C(NCc1ccncc1)Nc1cccc(Cl)c1	0	0	0	0	0	0	-	-
C=CCn1cc(CN2CCC(C(=O)Nc3cccc(-c4cccc(Cl)c4)c3)CC2)c(C)n1	-	7.9	0	-	0	6.5	0	0
O=C1/C(=C\c2ccc(O)cc2)SC(=S)N1c1cccnc1	0	0	0	0	0	0	-	-
O=C(Nc1cccc(-c2cccc(F)c2)c1)C1CCN(C2CCC2)CC1	-	2.2	0	-	0	3.1	0	0
COc1cccc(CNC(=O)CCC2CCCN(C(=O)c3ccccc3N(C)C)C2)c1 (centres undefined)	-	0	0	-	0	0	-	-
Cc1c(NC(=O)CCCCCN2C(=O)C3C4C=CC(C4)C3C2=O)c(=O)n(-c2ccccc2)n1C (centres undefined)	0	0	0	0	0	0	-	-
O=C(Nc1cccc(-c2cccc(Cl)c2)c1)C1CCN(Cc2ccon2)CC1	-	2	0	-	0	2.3	0	0
CCC1CCC(C(=O)NNC(=O)c2cc(-c3ccco3)[nH]n2)CC1 (centres undefined)	0	2	55	0	0	0	0	60
Cc1ccc(NS(=O)(=O)c2ccc(Cl)c(NC(=S)NC(=O)C3CCCCC3)c2)cc1Cl	0	0	0	0	0	0	-	-
CN(C)c1ccc(NC(=O)Nc2cccc(Cl)c2)cc1	0	0	0	0	0	0	-	-
SMILES	bIAP inh	hIAP act	mIAP block	bIAP activator	hIAP block	mIAP activ	hIAP act conf	mIAP inh confirm
COCc1ccc(CN2CCC(C(=O)Nc3cccc(-c4cccc(Cl)c4)c3)CC2)o1	-	0	0	-	0	2.7	-	0
CC(=O)NC(NC(=S)Nc1ccc(C)cc1C)C(Cl)(Cl)Cl (centres undefined)	-	0	0	-	0	0	-	-
CC(C)c1ccc(NC(=O)C2CC(=O)Nc3nc4ccccc4n32)cc1 (centres undefined)	-	2.4	0	-	0	2.9	0	0
COc1cccc2cc(C(C)OC(=O)Nc3ccc(C)cc3)oc12 (centres undefined)	0	0	0	0	0	0	-	-
COc1ccccc1/C=C/CN1CCC(n2nccc2NC(=O)CCc2ccccc2)CC1	-	3.3	0	-	0	2.5	0	0
CN(C)c1ccc2nc3c(=O)[nH]c(=O)nc-3n(CC(O)C(O)C(O)CO)c2c1 (centres undefined)	-	0	41	-	52	0	-87	46
COC(=O)c1cc(CNC(=O)c2ccc(N3CCCC3)c([N+](=O)[O-])c2)ccc1OC	-	0	0	-	0	0	-	-
Cc1ccc(NC(=O)C2CC(=O)n3c(nc4ccccc43)N2)cc1C (centres undefined)	-	2.1	0	-	0	3.5	0	0
NNC(=O)c1oc2nc(-c3ccco3)cc(-c3ccco3)c2c1N	-	0	62	-	0	0	-	72
Cn1cc(CN2CCC(C(=O)Nc3cccc(-c4cccc(F)c4)c3)CC2)cn1	-	2.5	0	-	0	2.3	0	0
C=CCN(c1ccccc1OC)S(=O)(=O)c1cccc(C(=O)NCc2cccs2)c1	-	0	0	-	0	0	-	-
Cc1ccc(C2N(C)C(=O)c3ccccc3N2C)cc1 (centres undefined)	-	0	0	-	0	0	-	-
Cc1ccc(NC(=O)c2cc(C)nc3ccccc23)c(C)c1	-	0	0	-	0	0	-	-
Cc1nc2ccccn2c1C(=O)NNC(=S)Nc1ccc(Cl)cc1	0	0	0	0	0	0	-	-
O=C(NN1C(=O)CSC1=S)C(=O)NN1C(=O)CSC1=S	0	2.5	89	0	0	0	0	92
C#CCOCCOCCOCCNc1nc(N2CCN(C(=O)[C@H]([C@@H](C)CC)n3cc([C@@H](N)CC(C)C)nn3)CC2)nc(N2CCN(C(=O)[C@H](CCCCN)n3cc([C@@H](N)CO)nn3)CC2)n1	0	0	0	0	0	0	-	-
O=C(Nc1cccc(-c2cccc(Cl)c2)c1)C1CCN(CC2CCOC2)CC1 (centres undefined)	-	4.1	0	-	0	3	0	0
Cc1ccc(OCc2nnc(SC(C)C(=O)O)n2-c2ccccc2)cc1 (centres undefined)	-	0	0	-	0	0	-	-
Cc1cccc(NC(=S)NNC(=O)Cc2ccccc2)c1	0	0	0	0	0	0	-	-
COc1ccc(NC(=O)CC(NCCc2ccccc2)C(=O)O)c(OC)c1 (centres undefined)	0	0	0	0	0	0	-	-
O=C1/C(=C/c2ccc(O)c(O)c2)Oc2cc(O)ccc21	-	0	59	-	96	0	0	69
CCOc1ccc(S(=O)(=O)Nc2ccc(O)c(Sc3ncn[nH]3)c2)cc1	0	0	44	0	0	0	-	62
Fc1ccc(-c2csc(NC(=S)Nc3ccccc3)n2)cc1	-	0	0	-	0	0	-	-
Cc1nn(C(C)C)c(C)c1CN1CCC(C(=O)Nc2cccc(-c3cccc(F)c3)c2)CC1	-	11	0	-	0	4.7	0	0
CN(C)/C=C/C(=O)c1cnc(-c2ccccn2)s1	0	0	0	0	0	0	-	-

Assay outcomes: PubChem, Sanford-Burnham Center for Chemical Genomics
